Screens as filed in PubChem BioAssay.
FLuc act counter: affects firefly luciferase, flagging false hits in luciferase stimulation screens; P08659; ATPlite luciferase biochemical, luminescence, 10 min; 0 = ATP-free wells, 1 = DMSO control; activation factor at 10 µM; 200,000 tested, under 10 active;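 active = luciferase activation factor, scaled between plate controls, of at least 2 with compound at 10 µM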
Target sequence (P08659 whole entry, looked up): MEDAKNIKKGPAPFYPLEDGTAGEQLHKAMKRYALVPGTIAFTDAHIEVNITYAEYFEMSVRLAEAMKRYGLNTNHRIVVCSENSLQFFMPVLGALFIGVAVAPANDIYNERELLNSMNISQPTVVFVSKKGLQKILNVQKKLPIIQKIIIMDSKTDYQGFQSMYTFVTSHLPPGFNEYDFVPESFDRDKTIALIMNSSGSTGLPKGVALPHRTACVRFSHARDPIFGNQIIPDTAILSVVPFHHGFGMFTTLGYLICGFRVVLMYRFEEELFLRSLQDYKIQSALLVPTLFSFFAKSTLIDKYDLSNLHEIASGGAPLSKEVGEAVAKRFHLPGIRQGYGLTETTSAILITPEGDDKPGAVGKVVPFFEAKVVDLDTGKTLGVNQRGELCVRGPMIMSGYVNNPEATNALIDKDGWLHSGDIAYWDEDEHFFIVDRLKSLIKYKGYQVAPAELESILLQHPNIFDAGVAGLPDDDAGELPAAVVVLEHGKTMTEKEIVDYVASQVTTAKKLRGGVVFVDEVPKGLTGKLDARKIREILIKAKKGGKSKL
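Assay system: Luciferase/luciferin detection reagent, cell-free biochemical luciferase assay / Also added: ATP substrate / Schedule: 10 min at ambient temperature / Measured by: luminescence measurement of luciferase light output / Benchmarks: low control with PBS replacing ATP, high control enzyme plus ATP without compound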
FLuc inhib CS: Photinus pyralis luciferase inhibition counter-screen; inhibition, % at 10 µM; AID 1006; actives 1.5% (n = 200,000); P08659; ATPLite firefly luciferase biochemical luminescence, 10 min;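 active = inhibition above about 50% when tested at 10 µM, limit read from the data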
NF-kB neuron act: NF-kB expression increase, human neuronal cells. NF-kB reporter expression; active compounds read high. fold change at 12.5 µM. actives 1.6% (n = 190,000). AID 1239; in the data active = fold change above about 3.3
C8 TRAIL sens: sensitizes caspase-8 expressing cells to TRAIL. NB7+C8 cells + TRAIL, ATPlite viability luminescence. inhibition (viability loss, TRAIL sensitization), % at 10 µM. actives 1% (n = 360,000). AID 624354;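 active = compounds causing at least 50% loss of cell viability in the single-dose screen, relative to plate controls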
PPC-1+TRAIL kill: PPC-1 cancer cell killing with TRAIL present; PPC-1 cells + TRAIL, ATPLite viability luminescence; AID 1443; cell killing (% activity), % at 4 µM or 5 µM; actives 0.41% (n = 220,000);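 active = cell killing above 50% in the first pass at 4 µM, then a duplicate retest at 5 µM averaging 50% or more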;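 also: plate controls were cells with TRAIL plus DMSO for no effect and medium-only wells lacking cells for full effect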
APP 5'UTR act: activates APP 5'UTR luciferase reporter. activation, % at 2 µM. actives 1% (n = 190,000). AID 1276. SH-SY5Y APP 5'UTR luciferase reporter, luminescence; zero percent = DMSO vehicle wells;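 active = activation above a set limit, based on mean plus 3 SD of controls, cut at about 140% in these data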
PPC1 cytotox: PPC-1 cell cytotoxicity | shares compounds with PPC-1+TRAIL kill | PPC-1 viability, ATPlite luminescence, overnight | cytotoxicity, % at 5 µM | actives 50% (n = 1,200);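 active = reconfirmed compounds whose average cytotoxicity reaches 50% or more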;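 also: 0% = DMSO-treated cells and 100% = wells holding medium but no cells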
An asterisk follows results filed as active; / = no result shown. Only some compounds are listed: those with a hit (about 2.2% of all), similar ones and a draw of the others.

SMILES	FLuc act counter	FLuc inhib CS	NF-kB neuron act	C8 TRAIL sens	PPC-1+TRAIL kill	APP 5'UTR act	PPC1 cytotox
Cc1ccc(C(=O)Nc2ccc(O)c(C(=O)O)c2)o1	1	2	0.91	-1	-1	14	-7
COc1ccc(C(=O)N=c2nc3ccccn3s2)cc1	0	97*	1.4	91*	90*	117	90*
Oc1ccc(N=Nc2ccc3c(c2)OCO3)c2ccccc12	/	/	/	/	34	/	32
O=C(Cc1ccc(NC(=O)C2CCCN(C(=O)CCc3ccccc3)C2)cc1)Nc1cccc(C(=O)N2CCCC2)c1 (stereo unspecified)	/	/	/	5	/	/	/
COc1ccc(C(CNC(=O)c2oc3ccc(OC)cc3c2C)N2CCCC2)cc1 (stereo unspecified)	/	/	/	3	/	/	/
CCOc1ccc(-c2nc3ccccc3c(=O)o2)cc1	0.3	68*	6.3*	68*	54*	112	56*
CCOC(=O)c1sc(N(Cc2ccccc2)C(=O)COC(=O)c2ccccc2O)nc1C	1.1	-5	1.1	-1	16	10	/
CCOc1ccccc1C(=O)N(Cc1ccc(C)o1)C1CCS(=O)(=O)C1 (stereo unspecified)	/	/	/	-6	/	/	/
N#CC1=C(Nc2ccc(Br)cc2)CCC1	1	0	1.1	-8	12	11	/
CC(C)C[C@@H]1O[C@H](CCc2ccccc2)Cc2[nH][nH]c(=O)c21	/	/	/	-13	/	/	/
N/C(=N\OC(=O)COc1ccc2ccccc2c1Br)c1ccccn1	1	4	/	17	10	67	/
CCN1C=CC(=C2C(=O)c3ccccc3C2=O)C=C1	0	98*	0.24	91*	96*	-70	96*
O=C1C(=Cc2ccccn2)CCc2ccccc21	/	/	/	-1	/	/	/
COC(=O)N/N=C/c1cc(C)n(-c2ccc(Br)cc2)c1C	/	/	/	3	7	/	/
O=C1CCC(=O)N1c1nc2nc(-c3ccccc3)cc(-c3ccccc3)n2n1	1	3	1.2	3	11	27	-6
Cc1cccc(C(=O)n2c(=S)nc3cc(C)ccn32)c1	/	/	/	82*	78*	/	79*
CCCN(CC(=O)Nc1ccccc1C)C(=O)/C=C/c1ccc(OC)c(OC)c1	/	/	/	0	/	/	/
Cc1ccc(-c2cc(=O)c3ccccc3[nH]2)cc1	0.7	28	1.7	35	22	14	/
COc1ccc(S(=O)(=O)Nc2ccc(O)c3ccccc23)cc1	1	-1	0.73	19	16	-9	4
C#CC(=O)N(c1ccc(OC)cc1OC)C(C(=O)NC1CCCC1)c1cccs1 (stereo unspecified)	1.1	-6	0.18	93*	97*	-15	96*
N/C(=N\OC(=O)c1ccccc1)c1ccccn1	0	96*	0.99	49	43	150*	52*
COc1ccc(O)c(C(=O)CC(=O)c2ccc(F)cc2)c1	0.8	21	2.3	80*	80*	149*	75*
COc1ccc(Cl)cc1C(=O)O/N=C(\N)c1ccccn1	/	/	/	14	/	/	/
Cc1cc(C)n2nc(C(=O)Nc3ccc(S(=O)(=O)N4CCCC4)cc3)nc2n1	/	/	/	-7	12	/	/
CCCNC(=O)c1cccc(C(F)(F)F)c1	1	2	1.1	0	18	-4	/
SMILES	FLuc act counter	FLuc inhib CS	NF-kB neuron act	C8 TRAIL sens	PPC-1+TRAIL kill	APP 5'UTR act	PPC1 cytotox
Clc1ccccc1CSc1ncccn1	1.1	-7	1.2	-1	13	17	17
COc1cc(/C=N/Nc2nn3cnnc3c3ccccc23)ccc1O	0.1	94*	0.75	78*	79*	3	77*
COc1cc(OC)cc(C(=O)O/N=C(\N)c2ccncc2)c1	1	4	1.4	-9	9	13	/
CCOc1cc(CNCc2ccncc2)cc(Cl)c1OC	1	-4	1.1	-2	4	-6	/
CC(C)(C)OC(=O)NCc1ccc(NC(=O)c2nc[nH]c2C(=O)NCCN(CCNC(=O)c2[nH]cnc2C(=O)Nc2ccc(CNC(=O)OC(C)(C)C)cc2)CCNC(=O)c2[nH]cnc2C(=O)Nc2ccc(CNC(=O)OC(C)(C)C)cc2)cc1	/	/	/	-3	/	/	/
O=C(Nc1cccc(S(=O)(=O)N2CCCCCC2)c1)c1ccc2ccccc2n1	1	0	1.1	21	12	20	/
Nc1nc(CCl)nc(N(c2ccccc2)c2ccccc2)n1	/	/	/	93*	90*	/	90*
CSc1cccc(NC(=O)c2cnccn2)c1	0.9	5	1.5	2	-5	3	/
O=c1[nH][nH]c2c1[C@H](CCc1cccc(Cl)c1)O[C@H](C1CCCC1)C2	/	/	/	8	/	/	/
CCN(CC)c1ccc(N=Cc2cc(Br)ccc2O)cc1	0.9	11	1.2	-6	-1	-12	11
Cc1ccccc1-c1nnc(NC(=O)c2cc3ccccc3oc2=O)s1	1.1	-5	1.2	/	2	19	/
CCC1CN(S(=O)(=O)c2cc(-c3cc(C)no3)ccc2OC)c2cc(C)ccc2O1 (stereo unspecified)	/	/	/	6	/	/	/
N#Cc1ccc(CN(Nc2ccccc2)c2ccccc2)cc1	/	/	/	4	/	/	/
CCc1sc(C(=O)N2CCc3ccccc32)cc1C	0.4	63*	8.3*	56*	26	189*	31
Cc1nc(SCC(=O)Nc2nc3ccccc3s2)c(C#N)c(C)c1C	1	-1	0.13	95*	96*	-64	96*
Cc1ccnc(OC(C(=O)O)C(OCc2ccccc2)(c2ccc(F)cc2)c2ccc(F)cc2)n1 (stereo unspecified)	/	/	/	0	/	/	/
COc1ccc(OC)c(-c2cc(C(=O)N/N=C(\C)c3cccnc3)c3ccccc3n2)c1	/	/	/	-4	/	/	/
CCC(=O)Nc1cc2nn(-c3ccc(C)cc3)nc2cc1C	0.3	66*	0.7	65*	59*	116	55*
O=[N+]([O-])c1ccc(Sc2n[nH]c(-c3ccc(Cl)cc3Cl)n2)nc1	1	-2	0.9	11	-20	-2	/
CCN1CCN(Cc2ccc(NC(=O)c3cc(NC(=O)C(=O)c4c[nH]c5ccccc45)cc(OC)c3)cc2C(F)(F)F)CC1	/	/	/	93*	17	/	20
CCOC(=O)c1cnc(Nc2nc3ccccc3o2)nc1C	0.1	91*	3.5*	88*	81*	104	79*
COc1ccc(Cl)cc1-c1nc(-c2ccc(NC(=O)c3ccncc3)cc2)no1	/	/	/	18	/	-5	/
O=C(Nc1ccccc1NS(=O)(=O)c1ccc(F)cc1)C1CCC1	1.1	-7	1.3	2	6	1	11
Cc1cc(Oc2ccccc2)nc(-c2ccccc2)n1	1.1	-7	1.3	-2	17	2	/
O=C(/C=C/c1ccc(Cl)cc1Cl)Nc1cccc(S(=O)(=O)NC2=NCCC2)c1	0	96*	7.2*	91*	87*	79	88*
Cc1ccc(C(=O)N2CCC(C(=O)c3ccc(Cl)cc3)CC2)cc1	/	/	/	6	/	/	/
CC(=O)c1c(C)[nH]c(C(=O)Nc2nc(-c3ccc(Cl)cc3)cs2)c1C	1	-2	0.35	13	22	7	/
CCN(CC)S(=O)(=O)c1cccc(C(=O)Nc2ccccc2C(=O)N2CCOCC2)c1	1	3	0.87	-9	5	-10	-4
